Measured values: ChEMBL document CHEMBL1141653, “New bis(2-aminoimidazoline) and bisguanidine DNA minor groove binders with potent in vivo antitrypanosomal and antiplasmodial activity” (J Med Chem, 2008)
Calls of active or inactive are those of the source. No cut-off for these calls is given here.

Legend:
[1] = Selectivity index, ratio of IC50 for rat L6 cells to IC50 for Trypanosoma brucei rhodesiense STIB900; format: functional
Summary of the method: (§1)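 Ratio of the IC₅₀ on L-6 rat skeletal myoblasts to the parasite IC₅₀. Cytotoxicity measured in RPMI 1640 with L-glutamine and 10% FBS, serial dilutions 90 to 0.123 µg/mL, duplicate. After 72 h, Alamar blue (resazurin) added for 2 h. Fluorescence read at ex 536 / em 588 nm.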

[2] = Selectivity index, ratio of IC50 for rat L6 cells to IC50 for Plasmodium falciparum K1; format: functional; summary of the method: as §1
[3] = Binding affinity for DNA assessed as thermal melting temperature
Summary of the method: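 Thermal melting of poly(dA)·poly(dT): DNA at 40 µM base with compound at 12 µM (ratio 0.3) in MES 0.01 M / EDTA 0.001 M buffer, pH 6.25. A260 followed from 20 to 95 °C at 0.5 °C/min. Value is ΔTm.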

[4] = tested on: Trypanosoma brucei rhodesiense; test: Antitrypanosomal activity against Trypanosoma brucei rhodesiense STIB900 infected NMRI mouse assessed as number of cured animals at 20 mg/kg, ip after 4 days; format: functional, organism-based; parameters: dose 20 mg/kg
Summary of the method: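 Mice infected ip with 2 × 10⁴ STIB900 bloodstream forms. Groups of four treated ip on days 3–6, with an untreated control group. Parasitemia checked every second day to day 14, then twice weekly to day 60. Mice surviving and aparasitemic at 60 days counted as cured.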

[5] = tested on: Trypanosoma brucei rhodesiense; test: Antitrypanosomal activity against Trypanosoma brucei rhodesiense STIB900 infected NMRI mouse assessed as survival of animals administered at 20 mg/kg, ip after 4 days; format: functional; settings: route intraperitoneal
Summary of the method: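 Mice infected ip with 2 × 10⁴ bloodstream forms of T. b. rhodesiense STIB900. Groups of four treated ip on days 3–6, untreated control group. Parasitemia checked every second day to day 14, then twice weekly to day 60. Deaths recorded for mean survival time. Surviving aparasitemic mice at 60 days counted as cured.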

Ferriprotoporphyrin IX [6] = test: Inhibition of ferriprotoporphyrin 9 biomineralization at 1 mg/ml; format: functional
Summary of the method: (§2)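 β-Hematin formation: hemin chloride (0.5 mg/mL in DMSO) with 0.5 M sodium acetate pH 4.4 and drug dilutions, 37 °C for 18–24 h. Pellet washed with DMSO, dissolved in 0.1 N NaOH, A405 read. Percent inhibition relative to solvent control. IC₅₀ derived, or percent inhibition at 1 mg/mL (highest concentration) given when no IC₅₀.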

[7] = tested on: Trypanosoma brucei rhodesiense; test: Antitrypanosomal activity against Trypanosoma brucei rhodesiense STIB900; format: functional, organism-based
Summary of the method: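 Bloodstream forms (10⁴ per well) in MEM with 15% heat-inactivated horse serum, 25 mM HEPES, 2-mercaptoethanol, hypoxanthine. 3-fold serial dilutions from 90 to 0.123 µg/mL, in duplicate. Incubation 72 h at 37 °C, 5% CO₂. Resazurin then added for 2–4 h more. Fluorescence read at ex 536 / em 588 nm.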

L6 = test: Cytotoxicity against rat L6 cells; format: cell-based
Plasmodium falciparum = test: Antiplasmodial activity against Plasmodium falciparum K1 in [3H]hypoxanthine incorporation assay; format: functional, organism-based; settings: K1, 72 h
Summary of the method: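 K1 erythrocytic stages in RPMI 1640 without hypoxanthine with AlbuMax, human A⁺ red cells at 2.5% hematocrit, 0.3% parasitemia. Compounds taken from 10 mg/mL DMSO stock, tested as serial doubling dilutions at 37 °C in 4% CO₂/3% O₂/93% N₂. After 48 h, ³H-hypoxanthine (0.5 µCi) added for 24 h more; incorporation by scintillation counting. IC₅₀ from sigmoidal curves.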

Ferriprotoporphyrin IX [8] = test: Inhibition of ferriprotoporphyrin 9 biomineralization; format: functional; summary of the method: as §2
Mus musculus = test: Toxicity in Plasmodium berghei ANKA infected NMRI mice (Mus musculus) at 50 mg/kg, intraperitoneally for 4 days; format: organism-based; parameters: dose 50 mg/kg, route intraperitoneal; settings: in vivo, ip, 96 h
Summary of the method: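 Toxicity recorded in the P. berghei ANKA model. Female NMRI mice (20–22 g), three per group, infected iv with 2 × 10⁷ parasitized erythrocytes. Compound in DMSO diluted 10-fold in water, dosed ip at 4, 24, 48 and 72 h post-infection. Survival followed up to 30 days after infection.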

Plasmodium berghei [9] = test: Antiplasmodial activity against Plasmodium berghei ANKA infected NMRI mice (Mus musculus) as reduced parasitemia at 50 mg/kg intraperitoneal dose after 4 days; parameters: scale not given: the % may be the effect or the level left
Plasmodium berghei [10] = test: Antiplasmodial activity as survival against Plasmodium berghei ANKA infection in NMRI mice (Mus musculus) at 50 mg/kg intraperitoneal dose for 4 days

Row | SMILES | Ratio IC50 [1] | Ratio IC50 [2] | ΔTm [3] | Activity [4] | Survival [5] | inhibition (Ferriprotoporphyrin IX [6]) | IC50 [7] | IC50 (L6) | IC50 (Plasmodium falciparum) | IC50 (Ferriprotoporphyrin IX [8]) | Activity (Mus musculus) | Activity (Plasmodium berghei [9]) | Survival (Plasmodium berghei [10])
1 | c1cc(NC2=NCCN2)ccc1CCc1ccc(NC2=NCCN2)cc1 | 646 | 2181 | 31.2 °C | Active | >60 days | 0% | 54 nM | 34900 nM | 16 nM |  |  |  | 
2 | Cl.Cl.O=C(Nc1ccc(NC2=NCCN2)cc1)c1ccc(NC2=NCCN2)cc1 | 7720 | 6893 | 47.1 °C | Active | >60 days |  | 25 nM | 193000 nM | 28 nM | 705000 nM |  |  | 
3 | Cl.Cl.N=C(N)Nc1ccc(NC(=O)c2ccc(NC(=N)N)cc2)cc1 | 319 | 209 | 40.1 °C | Active | >60 days | 0% | 36 nM | 11500 nM | 55 nM |  |  |  | 
4 | c1cc2c(cc1NC1=NCCN1)Cc1ccc(NC3=NCCN3)cc1C2 | 620 | 2000 | 33.2 °C | Active | >60 days |  | 60 nM | 37200 nM | 18.6 nM | 161000 nM |  |  | 
5 | c1cc2c(cc1NC1=NCCN1)Cc1cc(NC3=NCCN3)ccc1-2 | 17020 | 7252 | 44.1 °C |  |  |  | 4.9 nM | 83400 nM | 11.5 nM | 491000 nM |  |  | 
6 | N=C(N)Nc1ccc2c(c1)Cc1ccc(NC(=N)N)cc1C2 | 15 | 83 | 31.1 °C |  |  | 0% | 50 nM | 730 nM | 8.8 nM |  | Toxic |  | 
7 | c1cc(Sc2ccc(NC3=NCCN3)cc2)ccc1NC1=NCCN1 | 60 | 932 | 24.1 °C |  |  |  | 386 nM | 23300 nM | 25 nM | 952000 nM |  | 97.5% | 11.3 days
8 | Cl.N=C(N)Nc1ccc(C2CCN(c3ccc(NC(=N)N)cc3)CC2)cc1 | 111 | 585 | 30 °C |  |  | 0% | 217 nM | 24000 nM | 41 nM |  | Toxic |  | 
9 | N=C(N)Nc1ccc(CCc2ccc(NC(=N)N)cc2)cc1 | 24 | 57 | 26.1 °C |  |  | 0% | 45 nM | 1090 nM | 19 nM |  | Toxic |  | 
10 | CCOC(CNC(=N)Nc1ccc(Nc2ccc(NC(=N)NCC(OCC)OCC)cc2)cc1)OCC | >767 | >1548 | 13.6 °C |  |  |  | 228 nM | > 175000 nM | 113 nM | 162000 nM |  |  | 
